# High-throughput results: PubChem BioAssay, several laboratories
# Yeast life ext – yeast lifespan extension; S. cerevisiae growth with nicotinamide, OD615; deaD strain in restrictive glucose medium; inhibition of the nicotinamide effect, % at 10 µM; 130,000 compounds, 0.68% hits;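 active = inhibition above a set limit, placed 3 SD over the median of all compounds, cut at about 26% in these data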;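 also: 0% = nicotinamide-treated wells and 100% = cells grown without nicotinamide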
#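 Test system: DeaD-strain S. cerevisiae / Buffer or medium: restrictive glucose medium / Also added: nicotinamide 1.5 mM / Doses: one concentration, 10 µM, DMSO 0.25% / Schedule: 48 h at 30 °C / Signal: OD615 measurement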
# TNAP inh no acc – blocks human TNAP activity with no phosphate acceptor present. inhibition, % at 20 µM. 200,000 compounds, 0.26% hits. AID 1012. purified TNAP, CDP-star luminescence, 30 min. P05186;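 active = tissue-nonspecific alkaline phosphatase inhibition above about 50% at 20 µM in the single-dose screen, limit read from the data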;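 also: 0% = DMSO negative control and 100% = EDTA positive control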
# Target sequence (P05186 whole entry, looked up): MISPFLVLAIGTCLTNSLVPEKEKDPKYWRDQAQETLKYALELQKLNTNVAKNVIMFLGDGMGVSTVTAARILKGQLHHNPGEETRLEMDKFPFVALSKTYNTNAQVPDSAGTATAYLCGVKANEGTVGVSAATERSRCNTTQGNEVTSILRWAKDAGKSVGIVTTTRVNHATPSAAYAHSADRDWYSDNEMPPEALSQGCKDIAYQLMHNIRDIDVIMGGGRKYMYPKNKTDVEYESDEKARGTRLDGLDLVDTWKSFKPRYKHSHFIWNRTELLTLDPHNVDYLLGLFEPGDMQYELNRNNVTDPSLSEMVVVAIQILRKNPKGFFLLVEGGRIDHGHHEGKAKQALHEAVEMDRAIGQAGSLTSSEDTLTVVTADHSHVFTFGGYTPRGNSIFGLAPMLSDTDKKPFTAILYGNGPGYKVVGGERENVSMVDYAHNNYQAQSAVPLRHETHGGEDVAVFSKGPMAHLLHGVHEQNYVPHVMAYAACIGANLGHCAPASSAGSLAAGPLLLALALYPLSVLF
# BB579 growth dn – reduces growth of yeast BB579 in restrictive medium | AID 804 | inhibition, % at 10 µM | 140,000 compounds, 0.51% hits | S. cerevisiae BB579 growth, OD615, 48 h;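 active = inhibition above a set limit, 3 SD over the mean compound inhibition, cut at about 44% in these data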
#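 System: DeaD yeast strain BB579; buffer or medium: CSMM-D dextrose restrictive medium; technique: OD at 615 nm; schedule: 4 h cell preincubation, 48 h compound exposure, 30 °C humidified; doses: single 10 µM dose; controls: amphotericin B 10 µg/mL, positive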
# TNAP act hiacc – activators of human TNAP at high phosphate acceptor concentration; AID 1136; purified TNAP, CDP-star luminescence, 1 M DEA, 30 min; stronger effect = higher value; 0 = EDTA background, 1 = DMSO-only activity; activation factor at 20 µM; 200,000 tested, under 10 active; P05186;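 active = activation factor at least 2 at 20 µM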
#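 system = human TNAP | amount = enzyme diluted 1/800 final | reagent = 100 µM CDP-star substrate | signal = luminescent substrate turnover signal | dosing = one dose, 20 µM | benchmarks = EDTA negative control, DMSO positive control | measure = activation factor | timing = 30 min reaction, room temperature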
# TNAP inh hiacc – inhibitors of human TNAP at high phosphate acceptor concentration; purified TNAP, CDP-star luminescence, 1 M DEA; inhibition, % at 20 µM; 200,000 compounds, 0.03% hits; AID 1135;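 active = over 50% inhibition of tissue-nonspecific alkaline phosphatase at 20 µM in the single-dose screen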;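 also: plate controls were DMSO wells for no effect and EDTA-quenched wells as full inhibition for full effect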
# RAM inhibit – blocks the yeast RAM network. AID 868. inhibition, % at 50 µM. S. cerevisiae dse1pr::URA3 reporter, 5-FOA growth OD615, 2 d; analog-sensitive cbk1-as2 kinase mutant strain. 190,000 compounds, 1.8% hits;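 active = inhibition above a set limit, 3 SD over mean compound inhibition, cut at about 8.4% in these data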;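 also: 0% = DMSO-only wells with no growth and 100% = 10 µM 1-NA-PP1 full growth; inhibition rescues growth on 5-FOA so higher OD means more RAM inhibition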
# Active calls of the source: *; x = not tested or not shown. Shown are actives, neighbours in structure and some others; about 2.8% of the full set was active somewhere.
SMILES,Yeast life ext,TNAP inh no acc,BB579 growth dn,TNAP act hiacc,TNAP inh hiacc,RAM inhibit
CC1CN(c2ncnc3c2c(-c2ccccc2)cn3-c2ccc(F)cc2)CC(C)O1 (stereo unspecified),x,-14,x,1.1,-6,8.7*
CCNC(=O)NC(=O)C(C)On1nnc2ccc(S(=O)(=O)N(CC)CC)cc21 (stereo unspecified),28*,5,-38,1,-1,5
Cn1nnnc1SCCNS(=O)(=O)c1ccccc1,-12,-7,-27,1,-5,1
CCCC(=Nc1ccc(N)cc1)C1=C(O)C(C(=O)OC)C(C)(C)CC1=O (stereo unspecified),44*,-10,-4,1,2,1
O=C(CCSc1nc(-c2ccco2)cc(C(F)(F)F)n1)NCc1cccs1,x,-5,-32,1,-1,10*
CC(C)C(C(=O)Nc1ccc(N2CCOCC2)cc1)N1C(=O)c2ccccc2C1=O (stereo unspecified),3,-10,-48,1,0,9.3*
CS(=O)(=O)N1CCC(C(=O)N2CCN(c3ccccc3F)CC2)CC1,x,-4,x,1,2,0
c1ccc(-n2ncc3c2ncn2nnnc32)cc1,-25,2,-37,1,-5,2
C=CCOC(=O)C1=C[C@@H](c2ccc3c(c2)OCO3)C[C@@H](OCc2ccc(CO)cc2)O1,x,-1,x,1,0,5
O=C(N/N=C/c1cccnc1)c1[nH]ncc1Br,x,30,x,1.1,-7,2
COc1ccc(Nc2cnn(-c3nc4ccccc4s3)c(=O)c2Cl)cc1,-1,-2,78*,1,3,5
CC(C)(C)c1ccc(C(=O)NNC(=O)c2ccc(Cl)cc2)cc1,7,-88,-46,1,-2,4
CCn1c(=O)c2c(nc(SCc3ccccn3)n2C)n(C)c1=O,-23,-7,-8,1,-3,0
Cc1cc(C)nc(-n2nc(C)c(C3(O)C(=O)Nc4ccccc43)c2N)n1 (stereo unspecified),-8,10,-30,1,-4,0
CCN1C/C(=C/c2cccc([N+](=O)[O-])c2)C(=O)/C(=C/c2cccc([N+](=O)[O-])c2)C1,19,-10,-58,1.1,-5,4
CC(C)Cc1nn2c(N)c(/C=C3\C=Nc4ccccc43)c(=O)nc2s1,x,83*,x,0.8,17,6
COc1ccc(CN2CCn3nc(C(=O)NC4CC4)cc3C2=O)cc1,x,1,x,1,3,0
Clc1ccc(CN(CC2CCCO2)C(c2cccs2)c2nnnn2C2CCCC2)cc1 (stereo unspecified),-13,-5,-33,1,1,11*
C=CCN(CC=C)C(=S)NC(=O)Cc1cccc2ccccc12,x,0,x,1,-3,2
COc1ccc(C(=O)/C(C#N)=N/Nc2ccc([N+](=O)[O-])cc2)cc1,x,39,x,0.6,44,2
Nc1n[nH]c(-c2ccc(Br)cc2)c1Cl,-28,81*,-28,1,-3,-1
CC(OC(=O)C1=COCCO1)C(=O)Nc1ccc(Oc2ccccc2)cc1 (stereo unspecified),-14,-13,-34,1.1,-8,10*
COCCOC(=O)c1c(C)nc(SCC(=O)Nc2ccc(OC)cc2)c(C#N)c1-c1ccco1,-14,0,27,1,-1,0
CCc1nnc2c3cnn(-c4ccccc4)c3ncn12,-20,53*,-71,1,4,4
Nc1nncn1C(=O)CCCOc1ccc(Cl)cc1Cl,-11,-11,-36,1.1,-7,-1
SMILES,Yeast life ext,TNAP inh no acc,BB579 growth dn,TNAP act hiacc,TNAP inh hiacc,RAM inhibit
O=C1NCC(COc2ccc(Cl)cc2)O1 (stereo unspecified),x,7,x,1,-3,2
O=c1c(Cl)c(NCCO)ncn1-c1ccccc1,-3,-6,13,1,0,1
O=c1c2ccccc2nc(SCc2cccc(F)c2)n1C1CCCC1,0,-10,-48,1,2,11*
COc1ccc(C(=O)COC(=O)CCn2nnc(-c3cccc(O)c3OC)n2)cc1,-2,3,-32,1,-4,3
O=C1C2C3C=CC(C3)C2C(=O)N1c1ccc2ccccc2n1 (stereo unspecified),x,-10,-37,1,-5,1
NC(=O)CSc1nnc(-c2ccc(S(=O)(=O)N3CCCC3)cc2)o1,x,-4,11,0.9,6,3
CSc1nnc(Cn2c(=O)sc3ccccc32)n1CCc1ccccc1,0,-5,-28,1.1,-9,8.9*
Cc1cc(SCC(=O)c2cccs2)nc2c(C)cccc12,-13,9,-45,1,-4,8.9*
CC(C(=O)Nc1ccc(N2CCOCC2)cc1)N1C(=O)c2ccccc2C1=O (stereo unspecified),-13,-8,-74,1,-4,1
CCOC(=O)N1C(=O)C2(CCCCC2)N(c2ccccc2Cl)C1=S,37*,6,0,1.1,-7,5
O=S(=O)(c1ccc(-c2nnc(SCc3ccccc3)o2)cc1)N1CCCC1,5,-13,-85,1.1,-8,9.3*
CC(=O)N1N=C(c2ccccc2)OC12CCCC2,x,-10,x,1,-5,0
Cc1ccc(NC(=O)CN(C)C(=O)CSc2nc3ccccc3c(=O)n2Cc2ccco2)cc1,-9,-8,-26,1.1,-8,4
O=C1Nc2ccccc2N(O)N1c1cc(-c2ccccc2)[nH]n1,x,81*,x,1,-2,3
COc1ccc(C(=O)NCc2ccc3c(c2)cc(C)n3C)cc1OC,x,-8,x,1,-3,4
CCOC(=O)c1sc(NC(=O)C(CC)Sc2nnc3c4ccccc4n(C(C)C)c3n2)nc1C (stereo unspecified),-3,-9,-29,1,-2,8.6*
CCc1ccc(NC(=O)c2ccc3c(c2)C(=O)N(CCOC)C3Nc2ccc(CC)cc2)cc1 (stereo unspecified),1,1,-16,1,-1,2
COc1ccc(C(CC(=O)NCc2ccccc2)Sc2n[nH]c(-c3ccccc3)n2)cc1 (stereo unspecified),9,-2,-40,1,-3,4
C#CCSc1nnc(-c2cc3c(C(F)(F)F)nn(C)c3s2)n1C,-12,-5,-41,1,1,2
CC(C)(C)NC(=O)C(c1ccco1)N(C(=O)Cn1nnc(-c2ccc(F)cc2)n1)c1cccc(F)c1 (stereo unspecified),-7,-7,-26,1,-2,9.2*
O=C1CSC(=S)N1c1cccnc1,-2,37,44*,1,-4,-1
O=C(NCc1cccnc1)c1cccc2c1C(=O)N(C1CCCCC1)C2,52*,0,-44,1,2,2
Cc1cccc(Cc2cnc(NC(=O)c3ccc(C)o3)s2)c1,-21,-6,-20,1,0,8.8*
COc1ccccc1OCCCn1c(C)c(C#N)c2ccccc21,-14,-12,-31,1.1,-8,11*
CCOc1ccc(C(=O)C(CN2CCOCC2)c2ccccc2)cc1 (stereo unspecified),49*,-6,-71,1,-3,3
